# Reference: ChEMBL document CHEMBL1133654, “Studies directed at the use of a parallel synthesis matrix to increase throughput in an in vivo assay” (2000)
# Test: Mean plasma clotting time (APTT) was measured following a single colonic dose with heparin in rats
# Assay type: functional, Rattus norvegicus
# How it was run: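 Male Sprague-Dawley rats (300-350 g, fasted 12 h, groups of 5) were anesthetized with ketamine 44 mg/kg im and given one colonic dose (1 mL/kg) by catheter through the anus. Dosing was delivery agent 50 mg/kg plus heparin 25 mg/kg for single agents, or 50 mg/kg for mixtures, as a sonicated solution of apparent pH about 7. Citrated cardiac blood was taken at 0-1.5 h, and mean peak plasma APTT was reported.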
row,Compound,APTT
1,O=C(O)CCCCCCCCCNC(=O)c1ccccc1F,27 s
2,O=C(O)CCCCCCCCCCCNC(=O)c1ccccc1,24 s
3,O=C(O)CCCCCCCCCCCNC(=O)c1ccccc1F,33 s
4,Cc1ccccc1C(=O)NCCCCCCCCCC(=O)O,34 s
5,O=C(O)CCCCCNC(=O)c1ccccc1F,28 s
6,O=C(O)CCCNC(=O)c1ccccc1F,22 s
7,Cc1ccccc1C(=O)NCCCCCC(=O)O,26 s
8,COc1ccccc1C(=O)NCCCCCCCCCC(=O)O,50 s
9,COc1ccccc1C(=O)NCCCCCCCCCCCC(=O)O,54 s
10,Cc1ccccc1C(=O)NCCCCCCCCCCCC(=O)O,30 s
11,O=C(O)CCCCCNC(=O)c1ccccc1,33 s
12,O=C(O)CCCNC(=O)c1ccccc1,22 s
13,O=C(O)CCCCCCCCCNC(=O)c1ccccc1,31 s
14,O=C(O)CCCCCCCNC(=O)c1ccccc1,21 s
15,COc1ccccc1C(=O)NCCCCCCCC(=O)O,27 s
16,Cc1ccccc1C(=O)NCCCCCCCC(=O)O,23 s
17,O=C(O)CCCCCCCNC(=O)c1ccccc1F,25 s
18,O=C(O)CCCNC(=O)c1ccccc1O,31 s
19,O=C(O)CCCCCCCCCCCNC(=O)c1ccccc1O,86 s
20,O=C(O)CCCCCCCCCNC(=O)c1ccccc1O,153 s
21,O=C(O)CCCCCNC(=O)c1ccccc1O,24 s
22,COc1ccccc1C(=O)NCCCCCC(=O)O,31 s
23,Cc1ccccc1C(=O)NCCCC(=O)O,24 s
24,COc1ccccc1C(=O)NCCCC(=O)O,26 s
25,O=C(O)CCCCCCCNC(=O)c1ccccc1O [SALCAPROZIC ACID],125 s
